Activity calls are given as the source filed them. No cut-off for these calls is given here.
How the values were obtained:
[1] = system: MCF7; assay: Growth inhibition of human MCF7 cells after 24 hrs by SRB assay; assay type: functional; details: MCF7, 24 h
How it was run: (§1)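 Sulforhodamine B growth assay in MCF-7 or MDA-MB-231 breast cancer cells after 24 h of compound treatment. GI50 is the concentration giving 50% inhibition of proliferation, with an upper test limit of 50 µM. Values are the mean of triplicate experiments.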

[2] = system: MDA-MB-231; assay: Growth inhibition of human MDA-MB-231 cells after 24 hrs by SRB assay; assay type: functional; details: MDA-MB-231, 24 h; how it was run: as §1
[3] = system: MDA-MB-231; assay: Anti-migratory activity against human MDA-MB-231 cells assessed as cell migration at 10 uM after 12 hrs by scratch wound-healing assay; assay type: functional, cell-based
How it was run: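 Scratch wound-healing assay in MDA-MB-231 cells with test compounds at 10 µM against vehicle (0.02% DMSO). Wounds were photographed at 0, 12 and 24 h. Migration was taken as the distance travelled from the scratch edge toward its centre, relative to control. Values are the average of three independent experiments.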

[4] = system: MCF-10A; assay: Growth inhibition of human MCF10A cells up to 36 uM after 24 hrs by CellTiter 96 aqueous one solution cell proliferation assay; assay type: cell-based
[5] = system: MCF-10A; assay: Cytotoxicity against human MCF10A cells assessed as reduction in cell viability at 30 to 50 uM after 24 hrs by CellTiter 96 aqueous one solution cell proliferation assay; assay type: cell-based
[6] = molecular target: Ras-related C3 botulinum toxin substrate 1 (Homo sapiens) (UniProt P63000); assay: Inhibition of Rac1 in human MDA-MB-435 cells assessed as reduction in Rac-GTP level atv 250 nM after 24 hrs by ELISA-based pull down assay; assay type: cell-based
[7] = molecular target: Ras-related C3 botulinum toxin substrate 1 (Homo sapiens) (UniProt P63000); assay: Inhibition of Rac1 in human MDA-MB-231 cells assessed as reduction in Rac-GTP level at 250 nM after 24 hrs by ELISA-based pull down assay; assay type: cell-based
[8] = system: MDA-MB-231; assay: Anti-migratory activity against human MDA-MB-231 cells assessed as reduction in cell migration at 5 uM after 24 hrs by scratch wound-healing assay relative to control; assay type: functional; parameters: scale not given: the % may be the effect or the level left
[9] = Growth inhibition of human MCF10A cells at 10 uM after 24 hrs by MTT assay relative to control; assay type: cell-based, MCF-10A; details: read-out: GI
[10] = molecular target: Ras-related C3 botulinum toxin substrate 1 (Homo sapiens, UniProt P63000, G15A); assay: Inhibition of Vav2 binding to Rac1 G15A mutant in human MDA-MB-231 cells after 1 hr by pull down assay; assay type: cell-based
[11] = molecular target: Ras-related C3 botulinum toxin substrate 1 (Homo sapiens) (UniProt P63000); assay: Inhibition of Rac1 in human MDA-MB-435 cells assessed as reduction in phosphorylation at Thr423 residue at 2 uM after 24 hrs by Western blot analysis; assay type: cell-based

## CCn1c2ccccc2c2cc(NC(=O)c3cccnc3N3CCOCC3)ccc21
[1]
  GI50: > 50 µM
[2]
  GI50: > 50 µM
[3]
  Activity: Active

## CCn1c2ccccc2c2cc(NC(=O)c3cccnc3N3CCN(c4ccccc4)CC3)ccc21
[1]
  GI50: > 50 µM
[2]
  GI50: > 50 µM

## CCn1c2ccccc2c2cc(NC(=O)c3cccnc3NCCCN3CCOCC3)ccc21
[1]
  GI50: > 50 µM
[2]
  GI50: 19 µM

## CCn1c2ccccc2c2cc(Nc3ncccc3C(=O)NCCCN3CCOCC3)ccc21
[1]
  GI50: 28 µM
[2]
  GI50: > 50 µM

## CCn1c2ccccc2c2cc(NC(=O)c3ccccc3C(=O)NCCOC)ccc21
[1]
  GI50: > 50 µM
[2]
  GI50: > 50 µM

## CCn1c2ccccc2c2cc(NC(=O)c3nccnc3C(=O)NCCOC)ccc21
[1]
  GI50: > 50 µM
[2]
  GI50: > 50 µM

## CCn1c2ccccc2c2cc(C(=O)Nc3cccnc3N3CCOCC3)ccc21
[1]
  GI50: > 50 µM
[2]
  GI50: > 50 µM
[3]
  Activity: Active
[4]
  growth inhibition (GI): Non-Toxic
[5]
  Activity: Non-Toxic
[6]
  inhibition: 55%
[7]
  inhibition: 55%

## CCn1c2ccccc2c2cc(NC(=O)c3ccccc3C(=O)NCCO)ccc21
[1]
  GI50: > 50 µM
[2]
  GI50: > 50 µM

## CCn1c2ccccc2c2cc(NC(=O)c3nccnc3C(=O)NCCCN3CCOCC3)ccc21
[1]
  GI50: > 50 µM
[2]
  GI50: > 50 µM

## CCn1c2ccccc2c2cc(NC(=O)c3nccnc3C(=O)NCCCn3ccnc3)ccc21
[1]
  GI50: > 50 µM
[2]
  GI50: > 50 µM

## CCn1c2ccccc2c2cc(Nc3ccnc(NCCCN4CCOCC4)n3)ccc21
[1]
  GI50: 14 µM
[2]
  GI50: 15 µM
[8]
  Activity: 17%
[9]
  inhibition at 24 h, 10 µM: 50%
[10]
  IC50: 1.1 µM
[11]
  inhibition: 60%

## CCN(CC)CCCC(C)NC(=O)c1cccnc1Nc1ccc2c(c1)c1ccccc1n2CC (configuration not stated)
[1]
  GI50: 13 µM
[2]
  GI50: 18 µM

## CCn1c2ccccc2c2cc(NC(=O)c3nccnc3C(=O)NCCN3CCOCC3)ccc21
[1]
  GI50: > 50 µM
[2]
  GI50: > 50 µM

## CCn1c2ccccc2c2cc(Nc3ncccc3C(=O)NCCCn3ccnc3)ccc21
[1]
  GI50: 27 µM
[2]
  GI50: > 50 µM

## CCn1c2ccccc2c2cc(C(=O)Nc3cccnc3NCCCN3CCOCC3)ccc21
[1]
  GI50: 32 µM
[2]
  GI50: 39 µM

## CCn1c2ccccc2c2cc(Nc3ncccc3NC(=O)c3cccnc3)ccc21
[1]
  GI50: 41 µM
[2]
  GI50: 31 µM

## CCn1c2ccccc2c2cc(NC(=O)c3cccnc3N3CCN(C(C)=O)CC3)ccc21
[1]
  GI50: > 50 µM
[2]
  GI50: > 50 µM

## CCn1c2ccccc2c2cc(Nc3ncccc3NC(=O)CCN3CCCCC3)ccc21
[1]
  GI50: 15 µM
[2]
  GI50: 23 µM

## CCn1c2ccccc2c2cc(Nc3ncccc3C(=O)NCCN3CCN(C(=O)OC(C)(C)C)CC3)ccc21
[1]
  GI50: > 50 µM
[2]
  GI50: > 50 µM

## CCN(CC)CCNC(=O)c1cccnc1Nc1ccc2c(c1)c1ccccc1n2CC
[1]
  GI50: 14 µM
[2]
  GI50: 18 µM

## CCn1c2ccccc2c2cc(Nc3ncccc3C(=O)Nc3cc(OC)c(OC)c(OC)c3)ccc21
[1]
  GI50: > 50 µM
[2]
  GI50: > 50 µM
